Active and inactive are the calls of the source. The calls are words filed in the database; no cut-off is given here.
Key:
Mus musculus [1] = experiment: Toxicity in C57BL/6J mouse allografted with mouse LLC1 cells assessed as change in body weight at 1 mg/kg, ip qd administered from day 14 to 17 post tumor implantation measured during compound dosing; format: organism-based; design: dose 1 mg/kg, route intraperitoneal; details: in vivo
MEF [2] = experiment: Induction of apoptosis in Bad-deficient MEF assessed as appearance of fragmented nuclei and cell membrane blebbing after 24 hrs by DAPI staining; format: functional, cell-based; details: Mus musculus
Summary of the method: (§1)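 MEF wild-type or knockout clones (Bcl2, Bad, Bid, Bak, Bax, Bax/Bak) treated 24 h with compound (15 µM for single-concentration data) or 0.1% DMSO vehicle; apoptosis scored by fragmented nuclei and membrane blebbing. EC50 values are means of three experiments with s.d.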

MEF [3] = experiment: Induction of apoptosis in Bcl2-deficient MEF assessed as appearance of fragmented nuclei and cell membrane blebbing after 24 hrs by DAPI staining; format: functional, cell-based; details: Mus musculus; summary of the method: as §1
[4] = system: Lewis lung carcinoma cell line; experiment: Antitumor activity against mouse LLC1 cells allografted in C57BL/6J mouse assessed as decrease in ratio of tumor burden to lung area at 1 mg/kg, ip qd administered from day 14 to 17 post tumor implantation measured on day 17 by hematoxylin and eosin staining-based microscopic analysis relative to control; format: functional; design: scale not given: the % may be the effect or the level left; details: route intraperitoneal
Summary of the method: (§2)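 LLC1 cells injected via tail vein on day 0; from day 14 to day 17 mice given intraperitoneal injection once daily at 1 mg/kg, vehicle 1% DMSO; euthanized day 17. Lungs inspected visually, and H&E-stained lung sections scored as tumor burden to lung area ratio versus vehicle controls.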

Mus musculus [5] = experiment: In vivo activation of Bax in mouse LLC1 cells allografted in C57BL/6J mouse at 1 mg/kg, ip qd administered from day 14 to 17 post tumor implantation measured on day 17 by immunoprecipitation assay; format: functional, organism-based; design: dose 1 mg/kg
Summary of the method: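 Mice carrying tail-vein-injected LLC1 lung tumors received 1 mg/kg intraperitoneally once daily days 14–17 (vehicle 1% DMSO); on day 17 lung lysates were immunoprecipitated with conformation-specific anti-BAX 6A7 antibody to detect activated BAX.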

MEF [6] = experiment: Induction of apoptosis in Bak-deficient MEF assessed as appearance of fragmented nuclei and cell membrane blebbing after 24 hrs by DAPI staining; format: functional, cell-based; details: Mus musculus; summary of the method: as §1
Mus musculus [7] = species: Mus musculus; experiment: Toxicity in C57BL/6J mouse assessed as effect on femoral muscle; format: organism-based, Muscle tissue; details: in vivo
MEF [8] = experiment: Induction of apoptosis in MEF assessed as appearance of cell membrane blebbing at 15 uM after 24 hrs by DAPI staining in presence of caspase inhibitor Ac-DEVD-CHO; format: functional, cell-based; details: Mus musculus
Summary of the method: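 MEF cells treated 24 h at 15 µM in presence of caspase inhibitor Ac-DEVD-CHO (10 µM); cell membrane blebbing assessed by microscopy.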

[9] = system: Lewis lung carcinoma cell line; experiment: Antitumor activity against mouse LLC1 cells allografted in C57BL/6J mouse assessed as reduction of tumor lesions at 1 mg/kg, ip qd administered from day 14 to 17 post tumor implantation measured on day 17 by hematoxylin and eosin staining-based microscopic analysis; format: functional, organism-based; design: dose 1 mg/kg; summary of the method: as §2
MEF [10] = experiment: Induction of apoptosis in Bax-deficient MEF assessed as appearance of fragmented nuclei and cell membrane blebbing after 24 hrs by DAPI staining; format: functional, cell-based; details: Mus musculus; summary of the method: as §1
MEF [11] = experiment: Induction of apoptosis in Bax/Bak-deficient MEF assessed as appearance of fragmented nuclei and cell membrane blebbing after 24 hrs by DAPI staining; format: functional, cell-based; details: Mus musculus; summary of the method: as §1
Bcl-2-like protein 1 = Bcl-2-like protein 1 (Homo sapiens, UniProt Q07817); experiment: Displacement of FITC-BIM from recombinant human Bcl-XL expressed in Escherichia coli after 30 mins by fluorescence polarization assay
Sequence of Bcl-2-like protein 1 (Q07817 whole entry): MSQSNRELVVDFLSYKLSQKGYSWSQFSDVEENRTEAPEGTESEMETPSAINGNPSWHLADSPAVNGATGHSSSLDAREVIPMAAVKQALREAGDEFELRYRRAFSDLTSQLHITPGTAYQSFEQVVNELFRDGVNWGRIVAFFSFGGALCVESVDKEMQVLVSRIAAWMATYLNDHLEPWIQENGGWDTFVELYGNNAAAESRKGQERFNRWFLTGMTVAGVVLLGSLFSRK
Summary of the method: (§3)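 Fluorescence polarization competition: serial compound dilutions in 20 mM Hepes-KOH pH 7.4, 150 mM NaCl with 50 nM FITC-BIM; after 5 min, E. coli-expressed recombinant protein added at 1 µM; polarization read after 30 min incubation. Triplicates; Ki from nonlinear regression of competitive binding curves.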

Mus musculus [12] = species: Mus musculus; experiment: Toxicity in C57BL/6J mouse assessed as effect on lung; format: organism-based; details: in vivo
[13] = Cytotoxicity against C57BL/6J mouse primary splenocytes assessed as effect on apoptosis rate at 10 uM after 72 hrs by DAPI staining; format: cell-based; details: splenocyte
Summary of the method: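 Primary splenocytes exposed 72 hours to 10 µM; apoptosis rate determined by counting apoptotic nuclei; mean with s.d. reported.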

MEF [14] = experiment: Induction of apoptosis in Bid-deficient MEF assessed as appearance of fragmented nuclei and cell membrane blebbing after 24 hrs by DAPI staining; format: functional, cell-based; details: Mus musculus; summary of the method: as §1
Mus musculus [15] = experiment: Toxicity in C57BL/6J mouse allografted with mouse LLC1 cells assessed as mortality at 1 mg/kg, ip qd administered from day 14 to 17 post tumor implantation measured during compound dosing; format: organism-based; design: dose 1 mg/kg, route intraperitoneal; details: in vivo
[16] = molecular target: Apoptosis regulator Bcl-2 (Homo sapiens, UniProt P10415); experiment: Displacement of FITC-BIM from recombinant human Bcl-2 expressed in Escherichia coli after 30 mins by fluorescence polarization assay; summary of the method: as §3
Sequence of Apoptosis regulator Bcl-2 (P10415 whole entry): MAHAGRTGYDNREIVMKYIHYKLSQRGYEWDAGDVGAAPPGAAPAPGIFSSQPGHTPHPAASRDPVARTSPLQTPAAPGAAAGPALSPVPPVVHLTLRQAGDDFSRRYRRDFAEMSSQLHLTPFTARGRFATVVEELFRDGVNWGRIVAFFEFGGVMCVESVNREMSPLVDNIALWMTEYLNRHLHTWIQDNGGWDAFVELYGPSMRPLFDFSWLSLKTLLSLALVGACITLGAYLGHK

Mus musculus [17] = experiment: Toxicity in C57BL/6J mouse allografted with mouse LLC1 cells assessed as evidence of gross toxicity at 1 mg/kg, ip qd administered from day 14 to 17 post tumor implantation measured during compound dosing; format: organism-based; design: dose 1 mg/kg, route intraperitoneal; details: in vivo
Mus musculus [18] = experiment: Toxicity in C57BL/6J mouse allografted with mouse LLC1 cells assessed as evidence of behavioral side effect at 1 mg/kg, ip qd administered from day 14 to 17 post tumor implantation measured during compound dosing; format: organism-based; design: dose 1 mg/kg, route intraperitoneal; details: in vivo
Mus musculus [19] = species: Mus musculus; experiment: Toxicity in C57BL/6J mouse assessed as effect on heart; format: organism-based; details: in vivo
MEF [20] = experiment: Induction of apoptosis in wild-type MEF assessed as appearance of fragmented nuclei and cell membrane blebbing after 24 hrs by DAPI staining; format: functional, cell-based; details: Mus musculus; summary of the method: as §1
MEF [21] = experiment: Induction of apoptosis in Bax/Bak-deficient MEF assessed as appearance of fragmented nuclei and cell membrane blebbing at 15 uM after 24 hrs by DAPI staining; format: functional, cell-based; details: Mus musculus; summary of the method: as §1
MEF [22] = experiment: Induction of apoptosis in MEF assessed as appearance of fragmented nuclei and cell membrane blebbing at 15 uM after 24 hrs by DAPI staining; format: functional, cell-based; details: Mus musculus; summary of the method: as §1
MEF [23] = experiment: Induction of apoptosis in Bid-deficient MEF assessed as appearance of fragmented nuclei and cell membrane blebbing at 15 uM after 24 hrs by DAPI staining; format: functional, cell-based; details: Mus musculus; summary of the method: as §1
MEF [24] = experiment: Induction of apoptosis in Bcl2-deficient MEF assessed as appearance of fragmented nuclei and cell membrane blebbing at 15 uM after 24 hrs by DAPI staining; format: functional, cell-based; details: Mus musculus; summary of the method: as §1
MEF [25] = experiment: Induction of apoptosis in Bax-deficient MEF assessed as appearance of fragmented nuclei and cell membrane blebbing at 15 uM after 24 hrs by DAPI staining; format: functional, cell-based; details: Mus musculus; summary of the method: as §1
MEF [26] = experiment: Induction of apoptosis in Bad-deficient MEF assessed as appearance of fragmented nuclei and cell membrane blebbing at 15 uM after 24 hrs by DAPI staining; format: functional, cell-based; details: Mus musculus; summary of the method: as §1
MEF [27] = experiment: Induction of apoptosis in Bak-deficient MEF assessed as appearance of fragmented nuclei and cell membrane blebbing at 15 uM after 24 hrs by DAPI staining; format: functional, cell-based; details: Mus musculus; summary of the method: as §1
[28] = system: Lewis lung carcinoma cell line; experiment: Antitumor activity against mouse LLC cells allografted in C57BL/6 mouse assessed as tumor growth inhibition at 60 mg/kg, ip administerd for 14 days measured on day 15 relative to control; details: read-out: TGI
[29] = system: Lewis lung carcinoma cell line; experiment: Antitumor activity against mouse LLC cells allografted in BD2F mouse assessed as tumor growth inhibition at 1.25 mg/kg, ip administered every other day for 5 treatments relative to control; format: functional; details: route intraperitoneal, read-out: TGI

Row | Compound | Ki (Bcl-2-like protein 1) | Ki [16] | Activity (MEF [21]) | Activity (MEF [22]) | Activity (MEF [23]) | Activity (MEF [24]) | Activity (MEF [25]) | Activity (MEF [26]) | Activity (MEF [27]) | other results
1 | CCOc1ccccc1N/N=C1\C(=O)N(c2cc(O)cc(-c3ccc(N(C)C)cc3)c2)N=C1C | > 100 µM | 12 µM | – | – | – | – | – | – | – | Activity (Mus musculus [1]): Non-toxic; EC50 (MEF [2]): 0.8 µM; EC50 (MEF [3]): 0.6 µM; Activity [4]: 50%; Activity (Mus musculus [5]): Active; EC50 (MEF [6]): 1.3 µM; Activity (Mus musculus [7]): Non-toxic; Activity (MEF [8]): inactive; Activity [9]: Active; EC50 (MEF [10]): > 50 µM; EC50 (MEF [11]): > 50 µM; Activity (Mus musculus [12]): Non-toxic; Activity [13]: Non-toxic; EC50 (MEF [14]): 0.7 µM; Activity (Mus musculus [15]): Non-toxic; Activity (Mus musculus [17]): Non-toxic; Activity (Mus musculus [18]): Non-toxic; Activity (Mus musculus [19]): Non-toxic; EC50 (MEF [20]): 1.1 µM
2 | O=P1(N(CCCl)CCCl)NCCCO1 (stereo not drawn) [CYCLOPHOSPHAMIDE ANHYDROUS] | – | – | – | – | – | – | – | – | – | inhibition in vivo at 60 mg/kg [28]: 40%
3 | COc1cccc2c1C(=O)c1c(O)c3c(c(O)c1C2=O)C[C@@](O)(C(=O)CO)C[C@@H]3O[C@H]1C[C@H](N)[C@H](O)[C@H](C)O1 [DOXORUBICIN] | – | – | – | – | – | – | – | – | – | inhibition in vivo at 1.25 mg/kg [29]: 40%
4 | CC1=NN(c2cc(O)cc(-c3ccc(N(C)C)cc3)c2)C(=O)/C1=N\Nc1ccc2ccccc2c1 | 3.4 µM | 33.9 µM | inactive | Active | Active | Active | inactive | Active | Active | –

Second part, led by results:

Row | Ki (Bcl-2-like protein 1) | Ki [16] | Compound | Activity (MEF [21]) | Activity (MEF [22]) | Activity (MEF [23]) | Activity (MEF [24]) | Activity (MEF [25]) | Activity (MEF [26]) | Activity (MEF [27]) | other results
5 | > 100 µM | 3 µM | CCOc1ccccc1N/N=C1/C(=O)N(c2nc(-c3ccccc3)cs2)N=C1C | – | – | – | – | – | – | – | EC50 (MEF [2]): 3.5 µM; EC50 (MEF [3]): 3.2 µM; EC50 (MEF [6]): 6 µM; EC50 (MEF [10]): > 50 µM; EC50 (MEF [11]): > 50 µM; EC50 (MEF [14]): 4 µM; EC50 (MEF [20]): 7.7 µM
6 | 15.5 µM | 1.9 µM | CCOc1ccccc1N/N=C1\C(=O)N(c2cc(O)cc(-c3ccc(C(C)C)cc3)c2)N=C1C | inactive | Active | Active | Active | Active | Active | Active | –
7 | 6.8 µM | 2 µM | CC1=NN(c2nc(-c3ccccc3)cs2)C(=O)/C1=C/c1ncc[nH]1 | inactive | Active | Active | Active | Active | Active | Active | –
8 | 2.4 µM | 1.9 µM | CC1=NN(c2nc(-c3ccccc3)cs2)C(=O)/C1=C/c1ccccc1 | inactive | Active | Active | Active | Active | Active | Active | –
